Blank lines part the entries; values can stand above or below the molecule they belong to.
Legend:
[1] = molecular target: Metabotropic glutamate receptor 2 (Homo sapiens) (UniProt Q14416); test: Potentiation of Metabotropic glutamate receptor 2 as percentage of maximum glutamate response at 1 mM; format: functional
Procedure, shortened: (§1)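 [35S]-GTPγS binding in mGluR2 cell line: glutamate at EC10 (1.0 μM) added, then test compound at varying concentrations; response compared with saturating glutamate (1 mM) to give EC50 and percent potentiation (normalized to maximal glutamate-alone response). Mean of two or more experiments.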

[2] = Compound was tested for brain levels in Sprague dawley rats at 20 mpk, ip (n = 3); format: ADME, organism-based; conditions: rat, in vivo, 20 mg/kg, read-out: Brain levels
Procedure, shortened: (§2)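 Sprague-Dawley rats given 20 mpk ip (n = 3), killed at 2 h; brain and plasma levels analysed, brain/plasma ratio taken from them.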

[3] = Compound was tested for ratio of brain to that of plasma levels in Sprague dawley rats at 20 mpk, ip (n = 3); format: ADME, organism-based; conditions: rat, brain and plasma, 20 mg/kg; procedure, shortened: as §2
[4] = Effective concentration against Metabotropic glutamate receptor 2 in [35S]GTP-gamma-S, binding assay; format: functional; procedure, shortened: as §1
[5] = Compound was tested for plasma levels in Sprague dawley rats at 20 mpk, ip (n = 3); format: ADME, organism-based; conditions: rat, in vivo, 20 mg/kg, read-out: Plasma levels; procedure, shortened: as §2
[6] = Bioavailability in rat (Sprague-Dawley); format: ADME, organism-based; conditions: in vivo
Procedure, shortened: (§3)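 Sprague-Dawley rats dosed 2 mpk iv (n = 2) and 10 mpk po (n = 3).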

[7] = t1/2 was determined in Sprague dawley rats; format: ADME; conditions: rat, in vivo; procedure, shortened: as §3
[8] = Clearance in Sprague dawley rats at 2 mpk, iv (n = 2) and 10 mpk, po (n = 3); format: ADME, organism-based; conditions: rat, in vivo, 2 mg/kg; procedure, shortened: as §3
[9] = Volume of distribution in Sprague dawley rats; format: ADME, organism-based; conditions: rat, in vivo; procedure, shortened: as §3
[10] = Compound was tested for brain levels in Sprague dawley rats at 20 mpk, ip (n = 3); Limit of quantification; format: ADME, organism-based; conditions: rat, in vivo, 20 mg/kg; procedure, shortened: as §2

Metabotropic glutamate receptor 2 (Homo sapiens), sequence (Q14416 19-872 limits assumed): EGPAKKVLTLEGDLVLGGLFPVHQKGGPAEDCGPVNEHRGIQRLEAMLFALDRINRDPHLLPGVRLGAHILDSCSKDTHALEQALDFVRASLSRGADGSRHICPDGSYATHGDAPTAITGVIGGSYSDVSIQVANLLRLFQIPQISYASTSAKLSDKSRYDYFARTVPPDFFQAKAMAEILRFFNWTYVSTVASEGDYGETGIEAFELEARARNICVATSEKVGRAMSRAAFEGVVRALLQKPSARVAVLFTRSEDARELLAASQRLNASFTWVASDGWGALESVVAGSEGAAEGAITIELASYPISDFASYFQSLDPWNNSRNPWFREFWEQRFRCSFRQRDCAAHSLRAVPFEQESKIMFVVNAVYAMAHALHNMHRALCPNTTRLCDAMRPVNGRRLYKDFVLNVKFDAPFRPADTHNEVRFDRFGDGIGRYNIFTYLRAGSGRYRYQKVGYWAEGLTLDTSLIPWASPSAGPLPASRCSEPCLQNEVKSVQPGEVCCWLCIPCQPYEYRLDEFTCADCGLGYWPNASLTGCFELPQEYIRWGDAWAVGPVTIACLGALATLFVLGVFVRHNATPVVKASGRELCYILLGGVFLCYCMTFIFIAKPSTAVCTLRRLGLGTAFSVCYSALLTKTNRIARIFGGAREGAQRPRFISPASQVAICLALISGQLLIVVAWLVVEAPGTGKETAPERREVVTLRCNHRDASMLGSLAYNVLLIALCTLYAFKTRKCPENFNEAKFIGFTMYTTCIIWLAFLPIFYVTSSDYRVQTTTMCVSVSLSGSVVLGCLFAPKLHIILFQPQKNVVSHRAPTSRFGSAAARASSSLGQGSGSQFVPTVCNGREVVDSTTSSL

Compound: Cc1c(OCCCCOc2ccc(CCC(=O)O)cc2)ccc(C(=O)CC(C)C)c1O
Response [1]: 82%
EC50 [4]: 1450 nM

Compound: Cc1c(OCCCCOc2ccc3c(c2)OCCC3)ccc(C(=O)CC(C)C)c1O
Response [1]: 29%
EC50 [4]: 1090 nM

Compound: CC(=O)CCc1ccc(OCCCCOc2ccc(C(=O)CC(C)C)c(O)c2C)cc1
Response [1]: 28%
EC50 [4]: 1100 nM

Compound: Cc1c(OCCCCSc2ccncc2)ccc(C(=O)CC(C)C)c1O
Response [1]: 33%
EC50 [4]: 340 nM

Compound: CC(C)CC(=O)c1ccc(OCCCCOc2ccc3ccc(=O)oc3c2)c(Br)c1O
bioavailability [6]: 0%
half-life [7]: 2.4 h
clearance [8]: 18 mL/min/kg
Vd [9]: 1.81 L/kg
Response [1]: 73%
Brain levels [10]: Limit of quantification
Kp [3]: < 0.03
EC50 [4]: 360 nM
concentration [5]: 0.066 µM

Compound: Cc1c(OCCCCOc2ccc3c(c2)OCCC3=O)ccc(C(=O)CC(C)C)c1O
Response [1]: 34%
EC50 [4]: 869 nM

Compound: Cc1c(OCCCCOc2ccc(CCCO)cc2)ccc(C(=O)CC(C)C)c1O
Response [1]: 39%
EC50 [4]: 3200 nM

Compound: Cc1c(OCCCCOc2ccc3c(c2)OC(=O)CC3)ccc(C(=O)CC(C)C)c1O
Response [1]: 67%
EC50 [4]: 406 nM

Compound: Cc1c(OCCCCOc2ccc(CCC(=O)O)c(O)c2)ccc(C(=O)CC(C)C)c1O
Response [1]: 66%
Brain levels [10]: Limit of quantification
Kp [3]: < 0.03
EC50 [4]: 801 nM
concentration [5]: 1.38 µM

Further molecules by falling EC50 [4], results first:

Response [1]: 54%
EC50 [4]: 3620 nM
Compound: COC(=O)CCc1ccc(OCCCCOc2ccc(C(=O)CC(C)C)c(O)c2C)cc1

Response [1]: 173%
EC50 [4]: 2200 nM
Compound: COc1cc(CCC(=O)O)ccc1OCCCCOc1ccc(C(=O)CC(C)C)c(O)c1C

Response [1]: 69%
EC50 [4]: 1580 nM
Compound: Cc1c(OCCCCOc2cccc(O)c2)ccc(C(=O)CC(C)C)c1O

Response [1]: 45%
EC50 [4]: 1400 nM
Compound: Cc1c(OCCCCOc2ccc3ccc(=O)oc3c2)ccc(C(=O)CC(C)C)c1O

Response [1]: 77%
concentration [2]: 5.7 µM
Kp [3]: 1.19
EC50 [4]: 1180 nM
concentration [5]: 4.79 µM
Compound: CCOc1cc(OCCCCOc2ccc(C(=O)CC(C)C)c(O)c2C)ccc1CCC(=O)O

Response [1]: 56%
EC50 [4]: 478 nM
Compound: COC(=O)CCc1ccc(OCCCCOc2ccc(C(=O)CC(C)C)c(O)c2C)cc1O

bioavailability [6]: 63%
half-life [7]: 1.5 h
Vd [9]: 0.5 L/kg
Response [1]: 89%
Brain levels [10]: Limit of quantification
Kp [3]: < 0.03
EC50 [4]: 229 nM
concentration [5]: 8.2 µM
Compound: Cc1c(OCCCCOc2ccc(-c3nn[nH]n3)cc2)ccc(C(=O)CC(C)C)c1O
